Source: PubChem
Rows were chosen to be rich in hits. Some 1.6% of all compounds tested hit in one or more screens of this group.
PKA-R1A act = activators of PKA-R1A complex. activation, % at 11.4 µM. 340,000 compounds, 0.083% hits. PKA-R1A dissociation, Cy5-IP20 fluorescence polarization; scaled: DMSO 0%, 113 µM cGMP 100%. P00514+P68181;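 active means percent activation above the mean of all tested compounds plus 3 SD, cut at about 19% in these data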;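 further: higher means more PKAc released from R1A so a rise in polarization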
PKA-R2B activ = PKA-R2B complex activation; P22694+P31323; 340,000 compounds, 0.079% hits; AID 504700; PKA-R2B holoenzyme dissociation, Cy5-IP20 fluorescence polarization; R2B truncated from residue 108, S112A mutant; 0% DMSO only, 100% 113 µM cGMP; activation, % at 11.4 µM;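 active means activation above a cutoff set at the mean over all compounds plus 3 SD, cut at about 18% in these data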;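 further: higher means more holoenzyme dissociation and a rise in polarization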
PG9 binder = PG9 antibody binding by small molecule; TR-FRET gp120-PG9 antibody binding; inhibition, % at 6.7 µM; 360,000 compounds, 0.43% hits; in the data active means inhibition above about 8.5%
Rev-erbA mod = Rev-erb alpha (human) modulation; P20393; Rev-erbα–FITC-DNA binding, fluorescence polarization, 90 min; activity, % at 10 µM; 370,000 compounds, 0.79% hits; AID 1259318;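 active means activity above about 14%, limit read from the data; passing the limit was not always enough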
Target sequence (P20393 whole entry, looked up): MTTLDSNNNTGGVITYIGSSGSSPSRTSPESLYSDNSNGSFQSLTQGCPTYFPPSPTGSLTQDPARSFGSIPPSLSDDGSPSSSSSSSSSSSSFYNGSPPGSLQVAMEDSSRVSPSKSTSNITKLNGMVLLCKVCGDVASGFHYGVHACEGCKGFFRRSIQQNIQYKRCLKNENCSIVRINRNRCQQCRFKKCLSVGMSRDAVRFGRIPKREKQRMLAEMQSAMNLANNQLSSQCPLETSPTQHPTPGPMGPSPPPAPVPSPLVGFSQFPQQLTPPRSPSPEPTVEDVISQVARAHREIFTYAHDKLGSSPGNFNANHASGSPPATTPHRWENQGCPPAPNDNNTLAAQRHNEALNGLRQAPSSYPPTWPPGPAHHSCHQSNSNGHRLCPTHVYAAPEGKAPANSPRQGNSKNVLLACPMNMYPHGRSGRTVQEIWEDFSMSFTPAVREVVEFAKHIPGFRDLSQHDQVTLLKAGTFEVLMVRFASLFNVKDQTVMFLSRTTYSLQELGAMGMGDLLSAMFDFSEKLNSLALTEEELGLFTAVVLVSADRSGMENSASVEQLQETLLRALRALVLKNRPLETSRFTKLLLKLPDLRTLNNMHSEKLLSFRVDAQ
NR2E3 ag-1 = activates human photoreceptor nuclear receptor NR2E3 | Q9Y5X4 | GST-NR2E3/biotin-RetCOR TR-FRET, 1536-well | inhibition of corepressor binding, % at 4.78 µM | 320,000 compounds, 0.12% hits | AID 2300;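 active means percent inhibition above the cutoff of mean plus 3 SD of all tested compounds, set per screening campaign, cut at about 20% in these data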
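System: GST-NR2E3 and biotin-RetCOR proteins; probe or stimulus: 7 nM biotin-RetCOR; doses: compound at 4.8 µM, single dose; schedule: Compound–protein incubation for 5 h at 4 °C; detection: time-resolved FRET; read-out: percent inhibition; controls: biotin wells as high control, 0.6% DMSO wells as low control; format: 1536-well plates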
NR2E3 ag-2 = agonists of human NR2E3 nuclear receptor; 360,000 compounds, 0.35% hits; CHO-S Gal4-NCOR/VP16-NR2E3 two-hybrid, luciferase; inhibition of corepressor binding, % at 3.98 µM; Q9Y5X4; AID 602229;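 active means inhibition above the mean of all tested compounds plus 3 SD, cut at about 70% in these data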;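 further: higher means lower luciferase signal from less NR2E3 corepressor binding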
A number is an active result; . = inactive; / = no result given.

SMILES | PKA-R1A act | PKA-R2B activ | PG9 binder | Rev-erbA mod | NR2E3 ag-1 | NR2E3 ag-2
CCOc1ccc(C(=O)CC(C(=O)O)N2CCCCC2)cc1 (configuration not stated) | . | 19 | / | / | . | .
CN1CCC(C(=O)N2CCCC(C(=O)c3ccc4c5c(cccc35)CC4)C2)CC1 (configuration not stated) | . | . | . | . | . | .
O=C(CSc1nc2ccccc2nc1SCC(=O)N1CCCCC1)N1CCCCC1 | . | . | 22 | . | . | .
CCCCC(CC)CN=C(N)NC(N)=NCCCCCCN=C(N)NC(N)=NCC(CC)CCCC (configuration not stated) | . | . | / | / | . | 90
CN(c1ccccc1)S(=O)(=O)c1ccc(NC(=O)c2ccc(-c3ccccc3)cc2)cc1 | . | . | . | . | . | 82
Cc1ccc(-c2nn(C)c(=O)c3ccccc23)cc1S(=O)(=O)N1CCOCC1 | . | . | . | . | . | .
CN(C(=O)c1ccc(NC(=O)Cc2ccc(NC(=O)C3CCN(C(=O)C4CCC4)CC3)cc2)cc1)C1CC1 | . | . | . | . | . | .
O=C(c1cc(COc2ccc(F)cc2Cl)on1)N1CCN(C2CCCC2)CC1 | . | . | . | . | . | .
CCOC(=O)c1oc2ccc(S(=O)(=O)Nc3ccc4c(c3)n(C)c(=O)n4C)cc2c1C | . | . | . | . | . | 77
CCc1nnc(NC(=O)CSc2nc(C3CCCCC3)nc3ccccc23)s1 | . | . | 16 | . | . | .
CC(C)N1CCCCC(NC(=O)c2cccc(F)c2)C1=O (configuration not stated) | / | / | / | . | / | /
Oc1c(CN2CCN(c3ccccn3)CC2)cc(Cl)c2cccnc12 | . | . | / | / | . | 79
CCCCn1c(NC(=O)c2ccc(F)cc2)c(C#N)c2nc3ccccc3nc21 | / | / | / | / | 22 | /
COc1cc2nc(NC(=O)c3ccccc3)sc(=O)c2cc1OC | . | . | 25 | . | / | .
Cc1nn(Cc2ccc(F)cc2)c2sc(C(=O)Nc3nccs3)cc12 | . | . | 16 | . | . | .
CC(=O)OCC(=O)[C@@]1(O)[C@H](OC(C)=O)CC2C3CCC4=CC(=O)C=C[C@]4(C)[C@@]3(F)[C@@H](O)C[C@@]21C (some centres not stated) | / | / | / | . | / | /
CCn1c(Cc2cccs2)nnc1SCC(=O)Nc1cccc2ccccc12 | / | / | / | . | / | /
COC(=O)c1c(-c2ccco2)csc1NC(=O)C1CC=CCC1C(=O)O (configuration not stated) | . | . | 9.7 | . | . | .
CCc1nc(N)c(C#N)c(-c2ccncc2)c1C | . | . | . | . | . | .
CC(C)(C)C1CCC2(CC1)C(C#N)=C(SCC(=O)Nc1ccccc1)NC(=O)C2C#N (configuration not stated) | . | . | . | . | . | 100
CCOC(=O)Cn1cc(CN2C(C(=O)OC)CN(Cc3ccccc3)CCS2(=O)=O)nn1 (configuration not stated) | / | / | / | . | / | /
O=C(OC12CCCN(C1)/C(=C/c1ccc(Cl)cc1)C2)c1cccc(F)c1 (configuration not stated) | / | / | / | . | / | /
CCCCS(=O)(=O)N1CCCc2nc(-c3ccc(F)cc3)ccc21 | / | / | . | . | / | /
Cc1ncoc1C(=O)NC1CCCc2c1cnn2-c1ccc(C(C)(C)C)cc1 (configuration not stated) | . | . | . | . | / | 96
COc1ccc(CNC(=O)Cc2nn(C)c(=O)c3ccccc23)cc1 | . | . | . | . | . | 102
SMILES | PKA-R1A act | PKA-R2B activ | PG9 binder | Rev-erbA mod | NR2E3 ag-1 | NR2E3 ag-2
Cc1cc(O)c2c(c1O)C(=O)[C@]13C(=C2O)C(=O)[C@@H]2[C@@H](O)[C@H]1[C@@H]1[C@H](O)[C@H]3C(=O)C3=C(O)c4c(O)cc(C)c(O)c4C(=O)[C@]312 | . | . | / | / | / | 101
COc1ccccc1NC(=O)N1CCCC1 | . | . | . | . | . | .
O=C(c1cccc(F)c1F)N1CCCC(c2nc(-c3cccs3)no2)C1 (configuration not stated) | / | / | / | . | / | /
C=CC[n+]1ccc(/C=C2\C=Cc3cc(C)ccc3N2CC)c2ccccc21 | . | . | / | / | / | 93
CCCOc1ccc(/C(O)=C2\C(=O)C(=O)N(CCCOC)C23C(=O)N(C)c2ccccc23)cc1 (configuration not stated) | . | . | 11 | . | . | .
Cc1ccc(C)n1Cc1ccc(C(=O)O)cc1 | . | . | / | / | 34 | .
COc1ccc(C(=O)/C=C2\Sc3ccccc3N2C)cc1 | / | / | . | . | . | .
C[C@@H]1COc2cc(Br)ccc2S(=O)(=O)N1Cc1cn(Cc2ccc(Cl)cc2)nn1 | / | / | / | . | / | /
CN(C)S(=O)(=O)c1ccc2nc(COCc3nc4ccc(S(=O)(=O)N(C)C)cc4[nH]3)[nH]c2c1 | / | / | / | . | / | /
COc1ccc(C(=O)c2[nH]c(N)c(C(=O)c3c[nH]c4ccccc34)c2-c2ccc(OC)cc2)cc1 | / | / | . | . | / | /
Cc1[nH]c2ccccc2c1CCN(Cc1cccs1)C(=O)Nc1cccc2c1OCO2 | / | / | / | . | / | /
Cc1ccc(-c2c(C(=O)NCC(C)C)oc(=O)c3ccccc23)cc1 | / | / | / | . | / | /
C=CC[C@H]1c2ccccc2[C@H]2N3N=Cc4ccccc4[C@H]3[C@H](CCCC)C(=O)N2N1C(=O)c1ccccc1 | / | / | / | . | / | /
CC(=O)N1CCc2cc(S(=O)(=O)NCCC3=CCCCC3)ccc21 | . | . | . | . | . | 81
NC(=O)C1CCN(c2ncc(Br)s2)CC1 | / | / | / | . | / | /
O=C(c1cc2sccc2n1Cc1ccccc1)N1CCN(c2nc3ccccc3s2)CC1 | . | . | . | . | . | 80
O=C(O)/C=C/c1ccc([N+](=O)[O-])o1 | . | . | . | . | . | .
COc1cccc(Nc2nc3cc(C)ccc3cc2C)c1 | . | . | . | . | / | .
COCC#Cc1ccc(CC[C@H]2O[C@H]3CC[C@@H](CO)O[C@H]3C[C@H]2n2cc(C3CC3)nn2)cc1 | / | / | / | . | / | /
Cc1ccc(-c2nc(C3CCCN(S(=O)(=O)c4ccccc4)C3)no2)cc1 (configuration not stated) | / | / | / | . | / | /
